From PubChem
SMARCA2 act = SMARCA2 (BRM) function activators, primary screen, cell-based, luminescence, high throughput; MG213 cells, MMTV-luciferase reporter, dexamethasone, overnight; activation, % at 9.1 µM; 370,000 compounds, 1% hits; AID 652017, 2013; in the data active means activation above about 7.8%;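 further: 0% = vehicle wells and 100% = reference activator wells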
SR-BI DiI inh = inhibitors of SR-BI mediated HDL lipid uptake, primary screen, ldlA[mSR-BI] cells, fluorescence, single point; AID 488896, 2010; ldlA[mSR-BI] CHO cells, DiI-HDL uptake fluorescence, 3 h; Scavenger receptor class B member 1 (Mus musculus), Q61009; 320,000 compounds, 0.96% hits; inhibition, % at 12.5 µM;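 active means mean replicate inhibition of at least 70% and a set share of replicates each scoring 70 or more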;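 further: 0% = median of neutral control wells and 100% = median of positive control wells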
Target sequence (Q61009 whole entry, looked up): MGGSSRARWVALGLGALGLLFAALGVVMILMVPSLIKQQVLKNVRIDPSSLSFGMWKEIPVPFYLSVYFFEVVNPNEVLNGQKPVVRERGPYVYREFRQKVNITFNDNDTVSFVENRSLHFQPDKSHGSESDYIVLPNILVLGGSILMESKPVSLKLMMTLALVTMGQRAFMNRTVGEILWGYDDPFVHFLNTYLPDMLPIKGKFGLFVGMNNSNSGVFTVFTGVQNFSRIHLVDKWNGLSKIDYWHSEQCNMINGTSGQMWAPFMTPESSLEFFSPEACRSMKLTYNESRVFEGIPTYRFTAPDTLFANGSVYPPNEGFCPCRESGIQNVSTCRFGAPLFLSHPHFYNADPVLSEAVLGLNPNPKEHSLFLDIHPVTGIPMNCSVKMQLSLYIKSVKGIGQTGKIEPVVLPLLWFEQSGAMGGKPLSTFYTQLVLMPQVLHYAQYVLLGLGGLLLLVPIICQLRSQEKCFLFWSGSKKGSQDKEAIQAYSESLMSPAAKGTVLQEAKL
H9c2 TAG inh = inhibitors of triacylglycerol accumulation, primary screen, cell-based, uHTS, fluorescence, H9c2 | H9c2 cells, Nile Red lipid (TAG) fluorescence; cells loaded with 200 µM oleic acid | inhibition, % at 12.5 µM | 230,000 compounds, 0.66% hits | AID 651582, 2012;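 active means pattern-corrected inhibition of lipid staining of at least 50% with the nuclear-stain viability signal not falling by more than 50%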;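 further: 0% = DMSO wells and 100% = triacsin C control wells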
Vif imaging = HIV Vif self-association inhibitors, primary screen, imaging, HEK293T, single point; inhibition, % at 7.49 µM; 340,000 compounds, 0.35% hits; HEK293T cells, Vif self-association by quenched fluorescence, 24 h; AID 602346, 2012; in the data active means inhibition above about 50%, passing the limit was not always enough
SR-BI DiI-HDL act = activators of SR-BI mediated DiI-HDL uptake, primary screen, ldlA[mSR-BI] CHO cells, DiI fluorescence; 3 h; 100 = double the neutral-control signal; activation, % at 12.5 µM; 320,000 compounds, 0.096% hits; AID 504775, 2011;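 active means mean replicate activation of at least 60% and every replicate at or above 60%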;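 further: 0% = median plate neutral-control signal and 100% = twice that signal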
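System: LDL receptor-deficient CHO ldlA cells overexpressing murine SR-BI | Timing: 3 h uptake period with compound, 37 °C | Medium: HEPES-buffered (25 mM, pH 7.4) F12 plus 0.5% BSA | Dosing: Single-point compound dose | Signal: Bottom-read fluorescence, 550/595 nm | Read-out: Retained DiI signal reflecting DiI-HDL uptake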
SMARCA2 act conf = SMARCA2 (BRM) function activators, confirmation, cell-based, luminescence, triplicate | shares compounds with SMARCA2 act | MG213 cells, MMTV-luciferase with dexamethasone, overnight; MG213 cells expressing E1A, Rb sequestered; DMSO wells 0%, reference activator 100% | activation, % at 9.1 µM | 3,500 compounds, 30% hits | AID 652260, 2013;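 active means activation above its plate's cutoff, the mean activation of tested wells plus 3 SD, cut at about 7.9% in these data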
GAL4-VP16 Luc = GAL4-VP16 luciferase reporter activation, counter-screen for SMARCA2 (BRM) activator project, cell-based, pG5luc, luminescence, high throughput; shares compounds with SMARCA2 act; HEK293 GAL4-VP16 pG5luc reporter; scaled: DMSO wells 0%, SAHA wells 100%; activation, % at 9.1 µM; 3,500 compounds, 41% hits; AID 686939, 2013;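 active means activation above the solvent-only control well mean plus 3 SD, averaged across control plates, cut at about 5.2% in these data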
Numbers without * were called inactive; . = not tested or not shown. Most compounds without a hit are left out; they make up all but 2.5% or so of the library.

SMILES	SMARCA2 act	SR-BI DiI inh	H9c2 TAG inh	Vif imaging	SR-BI DiI-HDL act	SMARCA2 act conf	GAL4-VP16 Luc
Cc1ccc(/C=C(\NC(=O)c2ccc(C)cc2)c2nc(=S)[nH][nH]2)cc1	10.3*	7.5	.	-0.2	-7.5	-1.4	0.7
Cn1c2ccccc2c(=O)c2cc(NCCCN3CCOCC3)ccc21	14.6*	-5.1	8.8	1.4	5.1	17.8*	8.7*
Cc1ccc2cc(CCNC(=O)c3cccs3)c(=O)[nH]c2c1C	0.6	-6.6	4.7	-9.3	6.6	.	.
FC(F)(F)c1cccc(NC(=S)N(CCCN2CCCC2)Cc2cccn2Cc2ccc(Cl)cc2)c1	-4.7	-36.5	129.8	0.0	36.5	.	.
CCOC(=O)C1=CCN(S(=O)(=O)c2ccccc2Br)C1c1ccc(Cl)cc1 (stereo not given)	3.5	.	.	.	.	.	.
S=C(NCC1CCCCC1)OC1CCC12CCC(c1ccccc1)CC2 (stereo not given)	-1.5	.	.	.	.	.	.
C/C(CC1CC(C)(C)OC1=O)=N\NC(N)=S (stereo not given)	0.9	.	-16.6	-1.5	.	.	.
COC(=O)C1=C(C)N(Cc2ccc(C(F)(F)F)cc2)C(=NCC2CC2)NC1c1ccccc1C(F)(F)F (stereo not given)	1.2	.	.	.	.	.	.
CC(=O)N/C(=N\c1nc(C)cc(C)n1)Nc1ccccc1Cl	8.3*	-24.1	.	-4.7	24.1	3.7	0.7
COc1ccc2nc3cc(Cl)ccc3c(Nc3ccc(O)c(CN4CCN(C)CC4)c3)c2c1	20.1*	17.9	54.4*	2.5	-17.9	90.8*	2.0
O=[N+]([O-])c1ccc2nc(-c3ccc(Cl)cc3)n(OCc3ccccc3)c2c1	10.8*	80.7*	.	-13.2	-80.7	7.2	11.4*
O=S(=O)(c1ccccc1)N1CCCc2nc(-c3ccccc3)ccc21	-3.5	.	.	.	.	.	.
COC(=O)C(C)N1C(=O)S/C(=C\c2ccc(-c3ccc(C(=O)O)cc3C)o2)C1=O (stereo not given)	11.0*	7.2	.	-11.4	-7.2	9.8*	10.3*
c1ccc(-c2nnc(-c3ccncc3)nc2-c2ccccc2)cc1	-0.2	-40.3	-4.5	3.5	40.3	.	.
COc1ccc(Cl)cc1/C=C1/C(=O)ON=C1C	-3.0	-6.5	.	-2.6	6.5	.	.
Cc1ccc(-c2noc(CN3CCOCC3)n2)cc1	4.7	-36.3	.	0.9	36.3	.	.
CCOC(=O)c1c(C)n(CCO)c2ccc(O)cc12	-3.7	-26.6	.	2.2	26.6	.	.
CCCCCCCCN1C(=O)[C@@H](CC(=O)NCC2CCCCC2)C[C@@]2(C(=O)OC)C1=C[C@H](C1CCCC1)O[C@@H]2C	1.4	.	.	.	.	.	.
CCOc1ccc(NC(=S)N(CCc2c(C)[nH]c3ccc(C)cc23)Cc2cccnc2)cc1	-2.9	20.1	-4.2	-2.9	-20.1	.	.
COc1ccc(NC(=O)C2CCCN(c3nccc(C)n3)C2)cc1 (stereo not given)	-3.3	-0.5	-9.4	-12.4	0.5	.	.
Cc1[nH]c2ccccc2c1CC(=O)Nc1ccc(Nc2cccnc2)c(-c2cc(F)cc(F)c2)c1	-3.1	.	.	.	.	.	.
O=C1CNC(=S)N1c1nc2ccccc2s1	28.1*	-9.3	10.6	11.3	9.3	10.3*	3.4
O=C(Nc1ccccc1F)C1(c2ccccc2)CC1(Cl)Cl (stereo not given)	9.9*	-11.0	.	-1.8	11.0	0.2	0.5
O=C(COC(=O)c1ccc(Cl)c(S(=O)(=O)N2CCCC2)c1)NC1CCCCC1	-1.7	2.1	-8.5	0.9	-2.1	.	.
Cc1ccc(/C=N/NC(=O)c2ccco2)cc1	8.8*	6.9	6.1	-2.9	-6.9	5.6	10.8*
SMILES	SMARCA2 act	SR-BI DiI inh	H9c2 TAG inh	Vif imaging	SR-BI DiI-HDL act	SMARCA2 act conf	GAL4-VP16 Luc
C=CCN(CC=C)C(=S)NC(=O)c1ccc(-c2ccccc2)cc1	8.0*	-8.0	.	.	8.0	-5.9	1.1
COc1ccc(N=c2oc3ccc(OC)cc3cc2-c2nc3ccccc3[nH]2)cc1	13.9*	53.9	49.0	20.7	-53.9	2.8	9.9*
Cc1ccc(-c2noc(CN3CCCCC3)n2)cc1	8.3*	-1.9	6.8	-3.1	1.9	4.0	9.1*
COCCN1CCN(C(=O)c2cc(COc3ccc(Cl)cc3OC)on2)CC1	8.3*	1.6	-4.4	-6.4	-1.6	13.6*	9.7*
CCOC(=O)CC[C@H]1CC[C@]2(CCCN(S(C)(=O)=O)C2)O1	2.0	.	.	.	.	.	.
COCCN(CCOC)C(=O)[C@@H](Cc1ccccc1)NC(=O)[C@H]1O[C@@H](n2ccc(N)nc2=O)[C@H](O)[C@@H]1O	-0.1	.	.	.	.	.	.
Cc1ccc(-n2nc3c(c2NC(=O)c2ccc4c(c2)OCO4)CS(=O)(=O)C3)c(C)c1	-1.6	10.3	.	-8.5	-10.3	.	.
Nc1ccnc(Oc2ccc(F)cc2)c1	17.7*	-16.0	.	.	16.0	-1.5	3.7
Cc1cc(Cl)c2oc(C(=O)NCC(C)(C)N3CCOCC3)c(C)c2c1	9.3*	-11.4	.	-1.5	11.4	3.9	5.2*
COCCNc1nc2cc(-c3ccc(C)cc3)sc2c(=O)n1C	9.0*	.	7.9	-5.6	.	8.8*	13.7*
NC(=O)c1ncn([C@@H]2O[C@H](CNCc3cccn3-c3ccncc3)[C@@H](O)[C@H]2O)n1	8.4*	1.5	-2.9	5.6	-1.5	-0.3	-1.4
C(=C\c1nc(N2CCCC2)c2ccccc2n1)/c1ccccc1	9.0*	55.6	.	1.0	-55.6	14.9*	1.7
O=S1(=O)c2ccc(N3CC[C@H](O)C3)cc2OCCCN1C1CC1	-0.8	.	.	.	.	.	.
O=C(NN=C1CCCCC1)c1ccccc1OCc1ccc(F)cc1	-2.6	-6.6	1.1	5.0	6.6	.	.
O=C(NC1=NCCS1)c1ccccc1OCc1ccc(F)cc1	10.4*	42.6	-1.6	-4.7	-42.6	-0.8	2.2
COC(=O)c1cc(-c2ccccc2)c(=O)n2c1CCC2	-1.1	.	.	.	.	.	.
O=C(O)c1ccc(COc2ccc3ccccc3c2)o1	8.6*	3.9	2.5	-1.9	-3.9	1.9	8.7*
